Data: ChEMBL document CHEMBL1157623, “Benzyl 1,2,3,5,11,11a-hexahydro-3,3-dimethyl-1-oxo-6H-imidazo[3',4':1,2]pyridin[3,4-b]indole-2-substituted acetates: One-pot-preparation, anti-tumor activity, docking toward DNA and 3D QSAR analysis” (Bioorg Med Chem, 2010)

What was measured:
CCRF S-180 = test: Antitumor activity against mouse S180 cells xenografted in ICR mouse assessed as tumor weight at 1 mg/kg, ip administered 24 hrs after tumor implantation daily for 7 consecutive days measured after 24 hrs of last dose (Rvb=1.602 +/- 0.391 g); format: functional; conditions: route intraperitoneal
Mus musculus [1] = test: Toxicity in ICR mouse xenografted with mouse S180 cells assessed as brain weight at 1 mg/kg, ip administered 24 hrs after tumor implantation daily for 7 consecutive days measured after 24 hrs of last dose (Rvb=0.31 +/- 0.01 g); format: organism-based, CCRF S-180; design: dose 1 mg/kg, route intraperitoneal; conditions: in vivo
Mus musculus [2] = test: Toxicity in ICR mouse xenografted with mouse S180 cells assessed as heart weight at 1 mg/kg, ip administered 24 hrs after tumor implantation daily for 7 consecutive days measured after 24 hrs of last dose (Rvb=0.17 +/- 0.01 g); format: organism-based, CCRF S-180; design: dose 1 mg/kg, route intraperitoneal; conditions: in vivo
Mus musculus [3] = test: Toxicity in ICR mouse xenografted with mouse S180 cells assessed as liver weight at 1 mg/kg, ip administered 24 hrs after tumor implantation daily for 7 consecutive days measured after 24 hrs of last dose (Rvb=2.36 +/- 0.20 g); format: organism-based, CCRF S-180; design: dose 1 mg/kg, route intraperitoneal; conditions: in vivo
Mus musculus [4] = test: Toxicity in ICR mouse xenografted with mouse S180 cells assessed as body weight at 1 mg/kg, ip administered 24 hrs after tumor implantation daily for 7 consecutive days measured after 24 hrs of last dose (Rvb=33.3 +/- 2.32 g); format: organism-based, CCRF S-180; design: dose 1 mg/kg, route intraperitoneal; conditions: in vivo
Mus musculus [5] = test: Toxicity in ICR mouse xenografted with mouse S180 cells assessed as kidney weight at 1 mg/kg, ip administered 24 hrs after tumor implantation daily for 7 consecutive days measured after 24 hrs of last dose (Rvb=0.23 +/- 0.02 g); format: organism-based, CCRF S-180; design: dose 1 mg/kg, route intraperitoneal; conditions: in vivo
Mus musculus [6] = test: Toxicity in ICR mouse xenografted with mouse S180 cells assessed as femur weight at 1 mg/kg, ip administered 24 hrs after tumor implantation daily for 7 consecutive days measured after 24 hrs of last dose (Rvb=0.056 +/- 0.006 g); format: organism-based, CCRF S-180; design: dose 1 mg/kg, route intraperitoneal; conditions: in vivo
Mus musculus [7] = test: Toxicity in ICR mouse xenografted with mouse S180 cells assessed as spleen weight at 1 mg/kg, ip administered 24 hrs after tumor implantation daily for 7 consecutive days measured after 24 hrs of last dose (Rvb=0.22 +/- 0.04 g); format: organism-based, CCRF S-180; design: dose 1 mg/kg, route intraperitoneal; conditions: in vivo
MCF7 = test: Antiproliferative activity against human MCF7 cells after 3 days by sulforhodamine B assay; format: functional, cell-based; conditions: MCF7, 72 h
Method in brief: (§1)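 Freshly trypsinized cells seeded at 5000 per well; compounds added from DMSO-diluted stock at 60, 6, 0.6, 0.06 and 0.006 µM. After 3 days, attached cells were fixed with cold 10% trichloroacetic acid, stained with 0.4% sulforhodamine B, the bound dye solubilized, and absorbance read at 562 nm. IC50 is the concentration reducing cell growth by 50%, averaged from at least three independent determinations.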

A549 = test: Antiproliferative activity against human A549 cells after 3 days by sulforhodamine B assay; format: functional, cell-based; conditions: A549, 72 h; method in brief: as §1
[8] = Antiproliferative activity against human KBVIN cells after 3 days by sulforhodamine B assay; format: functional, cell-based; conditions: 72 h; method in brief: as §1
PC-3 = test: Antiproliferative activity against human PC3 cells after 3 days by sulforhodamine B assay; format: functional, cell-based; conditions: PC-3, 72 h; method in brief: as §1
KB = test: Antiproliferative activity against human KB cells after 3 days by sulforhodamine B assay; format: functional, cell-based; conditions: 72 h; method in brief: as §1
[9] = Lipophilicity, log K at 10 uM after 40 mins by HPLC analysis; format: physicochemical
Method in brief: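 Sample at 10^-5 M analysed by reversed-phase C18 HPLC, eluted with CH3OH/H2O 0.7/0.3 at 1 mL/min for 40 min, UV detection at 254.8 nm. Retention time tR recorded; acetone peak taken as t0 (1.591 min). Log K = Log[(tR − t0)/t0].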

Mus musculus [10] = test: Toxicity in ICR mouse assessed as change in liver weight at 10 to 500 mg/kg, ip measured on day 7 post dose by necroscopy; format: organism-based; design: dose 10-500 mg/kg, route intraperitoneal; conditions: in vivo
[11] = Toxicity in ip dosed ICR mouse measured after 7 days post dose; format: organism-based; conditions: in vivo
Method in brief: (§2)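 ICR mice, 10–12 weeks old, of both sexes (six males and six females, 12 per group), housed at 21 °C and fasted overnight with water available. They received a single ip injection of 10, 100 or 500 mg/kg in 0.2 mL 0.9% saline. Mice were watched continuously for 7 days for neurotoxic behaviour or death, then killed on day 7 and checked macroscopically (heart, liver, kidneys). LD50 was estimated graphically.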

Mus musculus [12] = test: Toxicity in ICR mouse assessed as change in heart weight at 10 to 500 mg/kg, ip measured on day 7 post dose by necroscopy; format: organism-based; design: dose 10-500 mg/kg, route intraperitoneal; conditions: in vivo
Mus musculus [13] = test: Toxicity in ICR mouse assessed as mortality up to 500 mg/kg, ip measured after 7 days post dose; format: organism-based; design: dose 500 mg/kg, route intraperitoneal; conditions: in vivo, 168 h; method in brief: as §2
Mus musculus [14] = test: Neurotoxicity in ICR mouse assessed as occurrence of neurotoxic behavior at 10 to 500 mg/kg, ip measured up to 7 days post dose; format: toxicity, organism-based; design: dose 10-500 mg/kg, route intraperitoneal; conditions: in vivo, 168 h
Method in brief: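 Healthy ICR mice, 10–12 weeks old, 12 per group (six male, six female), fasted overnight with water available. Single ip injection of 10, 100 or 500 mg/kg in 0.2 mL 0.9% saline. Monitored continuously up to 7 days for abnormal behavior (tremor, twitch, jumping, tetanus, supination) or death. Sacrificed on day 7; heart, liver and kidneys checked macroscopically.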

Mus musculus [15] = test: Toxicity in ICR mouse assessed as change in kidney weight at 10 to 500 mg/kg, ip measured on day 7 post dose by necroscopy; format: organism-based; design: dose 10-500 mg/kg, route intraperitoneal; conditions: in vivo

`COc1cccc2c1C(=O)c1c(O)c3c(c(O)c1C2=O)C[C@@](O)(C(=O)CO)C[C@@H]3O[C@H]1C[C@H](N)[C@H](O)[C@H](C)O1` [DOXORUBICIN] gave an Activity (CCRF S-180) of 0.817 g, an Activity (Mus musculus [1]) of 0.32 g and an Activity (Mus musculus [2]) of 0.15 g. It also gave an Activity (Mus musculus [3]) of 2 g, an Activity (Mus musculus [4]) of 27.28 g and an Activity (Mus musculus [5]) of 0.19 g. For the same molecule, the Activity (Mus musculus [6]) was 0.046 g and the Activity (Mus musculus [7]) was 0.11 g.
`C[C@@H](C(=O)OCc1ccccc1)N1C(=O)[C@@H]2Cc3c([nH]c4ccccc34)CN2C1(C)C` gave an IC50 (MCF7) of 57 µM, an Activity (CCRF S-180) of 1.418 g and an IC50 (A549) of 59.1 µM. For the same molecule, the IC50 [8] was 55.7 µM, the IC50 (PC-3) was 48 µM and the IC50 (KB) was 60.3 µM. The “log K” value [9] was 0.44.
Work on `CC1(C)N2Cc3[nH]c4ccccc4c3C[C@H]2C(=O)N1[C@@H](Cc1ccccc1)C(=O)OCc1ccccc1` yielded an IC50 (MCF7) of 43 µM, an Activity (CCRF S-180) of 1.6 g and an IC50 (A549) of 35.3 µM. For the same molecule, the IC50 [8] was 41.1 µM, the IC50 (PC-3) was 40.6 µM and the IC50 (KB) was 46.4 µM. The “log K” value [9] was 1.05.
`CC1(C)N2Cc3[nH]c4ccccc4c3C[C@H]2C(=O)N1[C@@H](CCC(N)=O)C(=O)OCc1ccccc1` showed an IC50 (MCF7) of 20.4 µM, an Activity (CCRF S-180) of 1.696 g and an IC50 (A549) of 38.4 µM. It also gave an IC50 [8] of 40 µM, an IC50 (PC-3) of 10 µM and an IC50 (KB) of 42.1 µM. The “log K” value [9] was 0.25.
For `CC1(C)N(CC(=O)OCc2ccccc2)C(=O)[C@@H]2Cc3c([nH]c4ccccc34)CN21`, the Activity (Mus musculus [10]) was “Non-toxic”, the IC50 (MCF7) was 10.4 µM and the LD50 at 168 h [11] was greater than 500 mg/kg. The Activity (Mus musculus [12]) was “Non-toxic”, the Activity (CCRF S-180) was 0.916 g and the Activity (Mus musculus [1]) was 0.3 g. The Activity (Mus musculus [2]) was 0.16 g, the Activity (Mus musculus [13]) was “Non-toxic” and the Activity (Mus musculus [3]) was 2.25 g. For the same molecule, the Activity (Mus musculus [4]) was 33.75 g, the Activity (Mus musculus [14]) was “Non-toxic” and the IC50 (A549) was 7.92 µM. For the same molecule, the Activity (Mus musculus [5]) was 0.22 g, the IC50 [8] was 12.2 µM and the Activity (Mus musculus [6]) was 0.055 g. The IC50 (PC-3) was 9.98 µM, the IC50 (KB) was 22.5 µM and the Activity (Mus musculus [7]) was 0.24 g. The Activity (Mus musculus [15]) was “Non-toxic” and the “log K” value [9] was 0.32.
`CC1(C)N2Cc3[nH]c4ccccc4c3C[C@H]2C(=O)N1[C@@H](CC(N)=O)C(=O)OCc1ccccc1` showed an IC50 (MCF7) of 20.2 µM, an Activity (CCRF S-180) of 1.604 g and an IC50 (A549) of 39.6 µM. For the same molecule, the IC50 [8] was 50.1 µM, the IC50 (PC-3) was 17 µM and the IC50 (KB) was 43.5 µM. For the same molecule, the “log K” value [9] was 0.16.
`CC1(C)N2Cc3[nH]c4ccccc4c3C[C@H]2C(=O)N1[C@@H](CCCCNC(=O)OCc1ccccc1)C(=O)OCc1ccccc1` showed an IC50 (MCF7) of 4.61 µM, an Activity (CCRF S-180) of 1.613 g and an IC50 (A549) of 8.34 µM. It also gave an IC50 [8] of 30.6 µM, an IC50 (PC-3) of 4.24 µM and an IC50 (KB) of 32.9 µM. For the same molecule, the “log K” value [9] was 0.87.
